Screening results: PubChem BioAssay, Broad Institute
rRNA inh HTS – reduced GFP signal of wild-type E. coli, primary screen, bacterial rRNA inhibitor project, GFP/RFP fluorescence, OD600, single point; GFP signal change (wild-type ribosome), % (no concentration beside the values); E. coli WT GFP vs humanized-ribosome RFP mutants, 24 h; active compounds read low; DMSO median 0, no signal -100; actives 1.6% (n = 350,000);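 active = significant combined selectivity score with lowered wild-type GFP, culture density cut under 30%, mutant RFP and density less affected; inactive = any of these conditions unmet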
SIRT5 inh – SIRT5 desuccinylase inhibitors, primary screen, biochemical, fluorescence imaging, single point, set 5; NAD-dependent protein deacylase sirtuin-5, mitochondrial (Homo sapiens), Q9NXA8; Purified SirT5, succinyl-peptide AMC, trypsin-coupled fluorescence; inhibition, % at 15 µM; actives 1.1% (n = 330,000); AID 652115, 2013; in the data active = inhibition above about 15%
Target sequence (Q9NXA8 whole entry, looked up): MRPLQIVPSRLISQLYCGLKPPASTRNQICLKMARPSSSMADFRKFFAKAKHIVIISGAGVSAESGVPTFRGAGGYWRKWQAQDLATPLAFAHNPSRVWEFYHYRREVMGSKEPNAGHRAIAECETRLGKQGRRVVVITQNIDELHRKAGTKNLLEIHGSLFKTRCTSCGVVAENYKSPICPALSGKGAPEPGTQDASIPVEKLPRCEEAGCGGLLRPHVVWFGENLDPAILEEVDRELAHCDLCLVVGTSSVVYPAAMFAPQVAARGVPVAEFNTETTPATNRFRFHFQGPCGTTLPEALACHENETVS
Cneo AK release – Cryptococcus neoformans cell lysis inducers, primary screen, AK release luminescence, single concentration. C. neoformans lysis, adenylate kinase release luminescence, 4 h; normalised: neutral wells 0, clomiphene wells 100. lysis activity, % at 15 µM. actives 0.2% (n = 360,000);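 active = mean lysis activity across replicates of at least 80%, whatever share of replicates individually reach that level; inactive = mean lysis activity below 80%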
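Schedule: static 4 h at 37 °C with compound, 1 h detection; system: C. neoformans cells; benchmarks: Clomiphene as positive control; buffer or medium: fresh YPD medium; measure: luminescence rise reflecting yeast cell lysis; measured by: luminescent adenylate kinase detection reagent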
Statin myotox sup – suppressors of statin myotoxicity in C2C12 myotubes, primary screen, cell-based, single point, plate reader; C2C12 myotubes + simvastatin, ATP luminescence, 48 h; scaled: DMSO 0, geranylgeraniol control 100; rescue of ATP level, % at 7.49 µM; actives 0.78% (n = 330,000); AID 602340, 2012;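 active = mean ATP rescue above about 67%, or every replicate alone reaching that limit, limit read from the data, passing the limit was not always enough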;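 also: myotubes were challenged with 10 µM simvastatin during compound exposure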
PGC1a acetyl inh – inhibitors of PGC1a acetylation signal, primary screen, cell-based, U2OS, AlphaScreen, inhibitor mode | AlphaScreen anti-acetyl-lysine; with virally co-expressed GCN5 acetyltransferase | inhibition, % at 15.6 µM | actives 0.17% (n = 350,000);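 active = every replicate shows inhibition of at least 40%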
S100A4 MyoIIA – inhibitors of S100A4-myosin IIA peptide binding, primary screen, biochemical, fluorescence polarization, TAMRA-MyoIIA peptide | Protein S100-A4 (Homo sapiens), P26447 | inhibition, % at 10.7 µM | actives 0.14% (n = 360,000) | AID 652163, 2013;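 active = mean inhibition of at least 70% across replicates, with every replicate also reaching that level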
Target sequence (P26447 whole entry, looked up): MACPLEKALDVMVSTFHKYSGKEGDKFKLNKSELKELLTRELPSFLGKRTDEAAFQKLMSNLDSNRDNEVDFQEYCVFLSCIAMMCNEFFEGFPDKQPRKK
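incubation = readout 5 min after mixing, signal stable up to 60 min | system = S100A4 monomer protein | buffer or medium = HEPES pH 7.2 with CaCl2, KCl, NaCl, DTT, Triton | benchmarks = neutral control DMSO, positive control TFP | also added = fluorescent myosin IIA peptide, 5 nM | compound dosing = one concentration per compound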
Each line names hits and unclear results; the compound was inactive in the other large screens; ! = not confirmed by another sample. Rows were chosen to be rich in hits. Some 3% of all compounds tested hit in one or more screens of this group.

Cc1ccc(CSCC(=O)N(C)CC(=O)Nc2ccccc2Cl)cc1	rRNA inh HTS -21.1 (no result: Cneo AK release, Statin myotox sup)
Cc1ccc(Cl)cc1NC(=O)CSc1sc2c(O)cc(=O)[nH]c2c1C#N	none
COc1ccc(CN(C)C[C@H]2OCCCC[C@@H](C)Oc3ccc(NC(=O)c4ccncc4)cc3C(=O)N([C@H](C)CO)C[C@H]2C)cc1	none (no result: Statin myotox sup)
C#CCN(C(=O)c1ccc(OC2CCN(C(=O)CCOC)CC2)cc1)C1CCCCC1	Cneo AK release 103
O=C(Cc1ccccc1)N[C@H]1C=C[C@@H](CC(=O)N2CCOCC2)O[C@@H]1CO	Cneo AK release 95
O=C(c1ccc(F)cc1)N1CC(=O)N2[C@H](CO)[C@@H](c3ccc(C#CC4CC4)cc3)[C@H]2C1	none (no result: Cneo AK release, Statin myotox sup)
CO[C@@H]1CN(C)C(=O)c2ccc(NC(=O)C3CCC3)cc2OC[C@@H](C)N(Cc2ccncc2)C[C@@H]1C	none (no result: PGC1a acetyl inh)
COc1ccccc1NC(=O)COc1ccc(CO)cc1Cl	Statin myotox sup 75 (no result: rRNA inh HTS, SIRT5 inh, S100A4 MyoIIA)
Nn1c(SCC(=O)Nc2ccccc2F)nnc1-c1cccnc1	none (no result: rRNA inh HTS, SIRT5 inh, S100A4 MyoIIA)
C[C@H](CO)N1C[C@H](C)[C@H](CN(C)C)Oc2ccc(NC(=O)CCC(F)(F)F)cc2CC1=O	none
CC(=O)N(C)C[C@@H]1Oc2ncc(-c3cccnc3)cc2C(=O)N([C@H](C)CO)C[C@@H]1C	none
COCC(=O)N1[C@@H](C#N)[C@H](c2ccc(-c3cccc(F)c3)cc2)[C@@H]1CO	S100A4 MyoIIA 116
C=CCn1c(-c2ccccc2)cc(SC)c(C#N)c1=O	none (no result: PGC1a acetyl inh)
O=c1[nH]c(=S)[nH]cc1Oc1ccc(Cl)cc1Cl	rRNA inh HTS -24.6 (no result: PGC1a acetyl inh)
C[C@@H]1CN([C@H](C)CO)C(=O)c2cc(NS(=O)(=O)c3ccc(Cl)cc3)ccc2O[C@@H](C)CCCCO[C@H]1CN(C)C(=O)Nc1ccc(C(F)(F)F)cc1	SIRT5 inh 22 (no result: Statin myotox sup)
CCC(=O)Nc1ccc2c(c1)C(=O)N(C)C[C@H](OC)[C@@H](C)CN(C(=O)C1CC1)[C@@H](C)CO2	none
C[C@H](CO)N1C[C@H](C)[C@@H](CN(C)C(=O)c2ccc(F)cc2)Oc2ncc(/C=C/c3ccccc3)cc2C1=O	none
O=C(C[C@H]1C[C@H]2c3cc(NC(=O)C4CCC4)ccc3O[C@H]2[C@@H](CO)O1)NCC1CC1	none
Cc1cc(NC(=O)CCCSc2nc(-c3ccco3)cc(C(F)(F)F)n2)no1	none (no result: rRNA inh HTS, SIRT5 inh, S100A4 MyoIIA)
CC(=O)c1ccc(-n2c(C)ccc2-c2ccccc2)cc1	none (no result: rRNA inh HTS, SIRT5 inh, S100A4 MyoIIA)
Clc1ccc(-c2ccn[nH]2)cc1	none (no result: Cneo AK release, Statin myotox sup, PGC1a acetyl inh)
CN(C(=O)CSc1nc2c(c(=O)[nH]1)CCCC2)C1CCCCC1	rRNA inh HTS -15 (no result: Cneo AK release)
O=C(N/N=C/c1cccc([N+](=O)[O-])c1)c1cc(-c2ccc3c(c2)OCO3)n[nH]1	none (no result: Statin myotox sup)
N#C[C@@H]1[C@H](c2ccccc2)[C@@H](CO)N1C(=O)Cc1ccccc1	none
CCCNC(=O)C[C@H]1CC[C@@H]2[C@H](COC[C@H](O)CN2C(=O)C2CCOCC2)O1	none
COC(=O)c1cn(CCNC(=O)Nc2ccccc2)nn1	none (no result: rRNA inh HTS, Statin myotox sup)
CC(C)NC(=O)N(C)C[C@@H]1Oc2cc(C#Cc3ccc(F)cc3)ccc2S(=O)(=O)N([C@@H](C)CO)C[C@H]1C	none
CCOc1cc(C)c(Cl)cc1S(=O)(=O)N1CCCC1	Statin myotox sup 81 (no result: rRNA inh HTS, SIRT5 inh, S100A4 MyoIIA)
C[C@@H]1CN([C@@H](C)CO)S(=O)(=O)c2ccc(/C=C/c3ccccc3)cc2O[C@@H]1CN(C)C(=O)C1CC1	SIRT5 inh 16.7
O=C(C[C@@H]1CC[C@H](NC(=O)c2cnccn2)[C@H](CO)O1)NCc1ccccc1F	none
CC(C)Cc1nnc(NC(=O)Cc2ccc([N+](=O)[O-])cc2)s1	SIRT5 inh 29 (no result: Statin myotox sup)
O=C(Cc1ccccc1)N[C@H]1C=C[C@@H](CC(=O)N2CCOCC2)O[C@H]1CO	Cneo AK release 93
O=C(C[C@@H]1CC[C@@H]2[C@H](COC[C@@H](O)CN2C(=O)Nc2ccc(Cl)cc2)O1)NC1Cc2ccccc2C1	Cneo AK release 108.5
C[C@@H]1CN([C@H](C)CO)C(=O)Cc2cc(NS(=O)(=O)c3ccc(F)cc3)ccc2O[C@H]1CN(C)Cc1ccc(Cl)c(Cl)c1	Statin myotox sup 83.0 (no result: SIRT5 inh, Cneo AK release, S100A4 MyoIIA)
O=C1C(c2ccccc2)c2ccccc2N1Cc1ccccc1 (stereo not drawn)	rRNA inh HTS -20 (no result: SIRT5 inh)
COc1ccc(CN(C)C[C@H]2Oc3ccc(NS(C)(=O)=O)cc3CC(=O)N([C@@H](C)CO)C[C@H]2C)cc1	Cneo AK release 81
C[C@@H]1CN([C@@H](C)CO)S(=O)(=O)c2ccc(C3=CCCC3)cc2O[C@@H]1CN(C)Cc1cccnc1	none
NC(=NCCc1c[nH]c2ccccc12)NC(=O)c1ccc(F)cc1	rRNA inh HTS -33
N#C[C@@H]1[C@@H](c2ccc(-c3cccc(F)c3)cc2)[C@H](CO)N1C(=O)NC1CCCC1	Statin myotox sup 108
C[C@@H]1CCCCO[C@H](CN(C)C(=O)Nc2ccc(C(F)(F)F)cc2)[C@@H](C)CN([C@@H](C)CO)C(=O)c2cc(NS(=O)(=O)c3ccc(F)cc3)ccc2O1	SIRT5 inh 18 (no result: Statin myotox sup)
CC1CCCN(C(=O)COc2ccc3c(c2)OCO3)C1 (stereo not drawn)	none (no result: Statin myotox sup)
CCCOc1ccc(C(=O)C(CN2CCOCC2)c2ccccc2)cc1 (stereo not drawn)	Statin myotox sup 78 (no result: rRNA inh HTS, SIRT5 inh, S100A4 MyoIIA)
Cc1c(C(=O)N2CCOCC2)oc2ccc(S(=O)(=O)N3CCCC3)cc12	Statin myotox sup 121 (no result: rRNA inh HTS, SIRT5 inh, S100A4 MyoIIA)
